Most compounds without a hit are left out; they make up all but 3.3% or so of the library.
E-selectin induc: induces E-selectin expression in human endothelial cells; activation, % at 7.58 µM; P16581; HUVEC E-selectin immunofluorescence imaging; normalized: neutral wells 0, TNF-alpha wells 100; 0.37% of 260,000 active;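 active means mean E-selectin-positive cell signal at least 10% of the positive control, reached in at least 60% of replicates, without over 20% cell loss; inconclusive means no rule given, readout overlaps actives, possibly toxicity-flagged; inactive means the rest, including those meeting only one limit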
Target sequence (P16581 whole entry, looked up): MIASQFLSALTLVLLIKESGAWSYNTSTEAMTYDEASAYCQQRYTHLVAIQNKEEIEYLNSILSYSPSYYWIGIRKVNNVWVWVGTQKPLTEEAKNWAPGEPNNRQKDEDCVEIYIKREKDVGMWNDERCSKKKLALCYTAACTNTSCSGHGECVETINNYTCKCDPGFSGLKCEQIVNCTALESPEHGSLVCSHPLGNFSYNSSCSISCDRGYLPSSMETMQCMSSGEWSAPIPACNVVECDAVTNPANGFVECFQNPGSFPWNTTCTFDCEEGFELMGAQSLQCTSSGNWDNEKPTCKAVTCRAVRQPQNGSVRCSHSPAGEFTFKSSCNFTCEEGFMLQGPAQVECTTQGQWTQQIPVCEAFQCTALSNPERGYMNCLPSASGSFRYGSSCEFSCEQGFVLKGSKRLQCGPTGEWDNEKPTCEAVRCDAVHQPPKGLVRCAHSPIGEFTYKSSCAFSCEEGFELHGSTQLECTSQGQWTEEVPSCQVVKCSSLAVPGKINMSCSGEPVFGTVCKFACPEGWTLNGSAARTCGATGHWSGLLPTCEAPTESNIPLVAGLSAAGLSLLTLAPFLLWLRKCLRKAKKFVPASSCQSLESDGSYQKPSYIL
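assay system = HUVEC, human umbilical vein endothelial cells | input = 3,000 HUVEC seeded per well | medium = EGM-2 growth medium on 0.1% gelatin-coated wells | dosing = one compound dose added by pin transfer | signal = immunofluorescence imaging | read-out basis = % PE-positive cells | control set = TNF-alpha, DMSO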
C2C12 statin: suppression of simvastatin myotoxicity. C2C12 myotubes + simvastatin, ATP luminescence, 48 h; scaled: DMSO 0, geranylgeraniol control 100. rescue of ATP level, % at 7.49 µM. 0.78% of 330,000 active;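 active means mean ATP rescue above about 67%, or every replicate alone reaching that limit, limit read from the data, passing the limit was not always enough; inconclusive means no clear call, values can overlap the other calls; inactive means mean under the limit and some replicate under it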;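 further: myotubes were challenged with 10 µM simvastatin during compound exposure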
PglD DTNB: blocks C. jejuni PglD acetyltransferase activity; purified PglD enzyme, DTNB colorimetric CoA detection; inhibition, % at 12.5 µM; 0.098% of 360,000 active; AID 602405; in the data active means inhibition above about 16%, passing the limit was not always enough; inconclusive means no clear call, values can overlap the other calls
Xi reactivation: reactivates the inactive X chromosome in mouse fibroblasts; XiGFP mouse fibroblasts, % GFP-positive cells imaging, 3 d; cells co-treated with 5-aza-dC sensitizer; scaled so ellipticine positive control = 100%; activation, % at 7.58 µM; 0.055% of 360,000 active; AID 743238;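 active means mean normalized replicate activation at least 10% and every replicate at or above 10%; inconclusive means only one of the two criteria met; inactive means mean below 10% and not all replicates reach 10%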
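Schedule: 3 d treatment, 15 min room-temperature fixation; system: 68-5-11 XiGFP fibroblast line; buffer or medium: DMEM plus 5-aza-dC sensitizer; control set: ellipticine 6 µM positive control; compound: one concentration, pinned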
DENV2 CPE rescue: protects cells from dengue virus 2 cytopathic effect; CPE inhibition, % at 9.99 µM; 1.7% of 350,000 active; DENV2-infected cells, cytopathic effect rescue, plate reader; in the data active means CPE inhibition above about 20%, passing the limit was not always enough; inconclusive means no clear call, values can overlap the other calls; tested in BHK-21 cells
FGF22 binding: FGF22 (human) thermal shift binding. 1.5% of 340,000 active. recombinant FGF22 thermal shift, SYPRO orange fluorescence; percent of sucrose octasulfate shift, DMSO zero. Q9HCT0. activity (Tm shift, normalised), % at 9.99 µM;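 active means mean Tm shift, scaled 0 neutral to 100 positive control, at about 1.3% or above, every replicate too, limit read from the data; inconclusive means no clear call, values can overlap the other calls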
A number is an active result; i = inactive; ? = inconclusive; nt = no result shown; ! = not active in a repeat.

SMILES	E-selectin induc	C2C12 statin	PglD DTNB	Xi reactivation	DENV2 CPE rescue	FGF22 binding
COc1ccc(OCCN2CCN(S(=O)(=O)c3ccccc3C(F)(F)F)CC2)cc1	139.2	i	i	i	i	i
Cc1oc(-c2ccc3ccccc3c2)nc1CN(C)C(C)c1ccncn1 (stereo not given)	nt	nt	nt	i	i	43.5
CCC(=O)N(C)C[C@@H]1Oc2cc(C#CC3CC3)ccc2S(=O)(=O)N([C@@H](C)CO)C[C@@H]1C	i	i	i	i	i	i
COc1ccc2c3c([nH]c2c1)[C@H](CO)N(Cc1cccc(F)c1)CC31CN(Cc2ccccn2)C1	i	nt	nt	i	23	i
O=C(NCCCNCCCNC(=O)c1ccccn1)c1ccccn1	nt	115	i	nt	nt	nt
CCN1CCN(C(=O)c2ccc(CS(=O)(=O)Cc3ccccc3F)o2)CC1	nt	95	i	nt	i	i
COc1ccc(CCN(C)Cc2c(O)ccc3cc(Br)ccc23)cc1OC	i	i	i	i	?	i
CO[C@H]1CN(C)C(=O)c2ccc(NC(=O)c3ccccc3)cc2OC[C@H](C)N(C(=O)C2CC2)C[C@@H]1C	?	nt	nt	i	i	i
O=C1CCC(=O)N(O)CCCCCNC(=O)CCC(=O)N(O)CCCCNC(=O)CCC(=O)N(O)CCCCCN1	nt	i	i	nt	86.7	i
COc1ccccc1NC1=NCC(=O)N1Cc1ccccc1	nt	88.1	i	nt	nt	nt
CCNC(=O)[C@H]1[C@H](CO)[C@H]2Cn3c(ccc(-c4cccc(OC)c4)c3=O)[C@H]2N1S(C)(=O)=O	i	i	i	i	28	i
C[C@H](CO)N1C[C@H](C)[C@H](CN(C)C(=O)Nc2ccccc2)Oc2c(NS(=O)(=O)c3cccs3)cccc2C1=O	50.1	nt	nt	i	nt	nt
CCCC#Cc1ccc2c(c1)O[C@H](CN(C)C(=O)c1ccncc1)[C@H](C)CN([C@@H](C)CO)S2(=O)=O	i	i	i	i	i	i
CS(=O)(=O)Nc1ccc2c(c1)[C@H]1C[C@@H](CC(=O)NCc3ccc(Cl)cc3)O[C@@H](CO)[C@H]1O2	i	i	i	i	i	i
O=C(CC1CC1)N1CC2(C1)[C@H](c1ccccc1)[C@H](CO)N2CC1CCOCC1	i	nt	nt	i	i	i
O=C(C[C@@H]1CC[C@@H]2[C@H](COC[C@@H](O)CN2S(=O)(=O)c2ccc(F)cc2)O1)NCc1ccc(Cl)c(Cl)c1	i	i	i	i	29.1	i
COCC(=O)NC[C@@H]1[C@H](c2ccc(C3=CCCC3)cc2)[C@@H](CO)N1C(C)=O	i	i	i	i	i	i
COc1ccccc1C(=O)Nc1ccc(-c2nnn(CC(=O)N3CCOCC3)n2)cc1	nt	i	i	i	i	43.8
COc1ccc(CN(C)C[C@H]2OCCCC[C@H](C)Oc3ccc(NS(=O)(=O)c4cn(C)cn4)cc3C(=O)N([C@H](C)CO)C[C@@H]2C)cc1	i	nt	i	i	i	i
COC(=O)CCN(Cc1ccccc1)S(=O)(=O)c1ccccc1Br	i	i	i	i	i	i
Cc1noc(C)c1NC(=O)Nc1ccc2c(c1)C(=O)N([C@H](C)CO)C[C@H](C)[C@H](CN(C)C(=O)Nc1ccccc1)OCCCC[C@H](C)O2	i	i	i	i	68	i
CC1(C)CC2CC(C)(CN2S(=O)(=O)c2ccc(C(=O)Nc3ccc(S(=O)(=O)N4CCOCC4)cc3)cc2)C1 (stereo not given)	i	nt	nt	i	i	i
CC1(C)C2CC=C(/C=N/NC(=O)c3ccccc3O)C1C2 (stereo not given)	i	i	i	i	i	43
COc1ccc(S(=O)(=O)Nc2ccc3c(c2)C(=O)N([C@@H](C)CO)C[C@H](C)[C@H](CN(C)S(C)(=O)=O)O3)cc1	i	nt	i	i	i	i
CCOc1ccc2nc(NC(=O)CSc3nc(SC)ns3)sc2c1	nt	i	i	nt	i	1.7
SMILES	E-selectin induc	C2C12 statin	PglD DTNB	Xi reactivation	DENV2 CPE rescue	FGF22 binding
CCCNc1ncnc2[nH]ncc12	i	i	i	i	i	i
O=C(C[C@H]1CC[C@H]2[C@@H](COC[C@@H](O)CN2S(=O)(=O)c2cccc(F)c2)O1)NCc1ccc2c(c1)OCO2	i	i	i	i	i	i
CC(C)(C)c1ccc(NC(=O)NC2CCCc3ccccc32)cc1 (stereo not given)	i	i	i	i	39.4	nt
COc1cc(/C=C(/C(=O)O)c2ccc(-c3ccccc3)cc2)cc(OC)c1OC	i	i	i	i	i	i
C[C@H]1CN([C@@H](C)CO)S(=O)(=O)c2ccc(-c3ccncc3)cc2O[C@@H]1CN(C)C(=O)c1ccc2c(c1)OCO2	i	i	i	i	26	i
C[C@H](CO)N1C[C@H](C)[C@H](CN(C)CC2CCCCC2)Oc2ccc(NC(=O)Nc3ccc4c(c3)OCO4)cc2CC1=O	i	i	i	i	33.6	i
C[C@@H]1CCCCO[C@H](CN(C)S(=O)(=O)c2cccs2)[C@@H](C)CN([C@@H](C)CO)C(=O)c2cc(NC(=O)CCCN(C)C)ccc2O1	i	nt	i	i	i	i
CC(=O)N(C)C[C@H]1OCc2ccccc2-c2c(n(C)c3ccccc23)C(=O)N([C@H](C)CO)C[C@H]1C	i	i	i	i	34	i
Cc1cc(NC(=O)CCC(=O)N(CCC(C)C)C(C(=O)NC2CCCC2)c2cccnc2)no1 (stereo not given)	nt	105	i	nt	nt	nt
COc1ccccc1NC(=O)COC(=O)c1ccc(S(=O)(=O)N2CCCCCC2)cc1	i	nt	nt	i	?	43.2
COc1ccc2c3c([nH]c2c1)[C@H](CO)N(C)CC31CCN(C(=O)c2cccnc2)CC1	i	nt	nt	i	?	nt
COc1ccc(S(=O)(=O)Nc2ccc3c(c2)C(=O)N([C@H](C)CO)C[C@@H](C)[C@@H](CN(C)C(=O)Cc2ccccc2)OCCCC[C@H](C)O3)cc1	i	nt	i	i	i	i
O=C(C1CCCC1)N1CC(=O)N2[C@H](C1)[C@@H](c1ccc(C#CCc3ccccc3)cc1)[C@@H]2CO	i	nt	nt	i	i	nt
Cn1cnc(S(=O)(=O)N[C@@H]2C=C[C@H](CC(=O)N3CCN(c4ccccc4)CC3)O[C@H]2CO)c1	i	i	i	i	i	i
CCOC(=O)c1c[nH]c(=O)c(Br)c1O	nt	i	nt	i	nt	nt
Cc1noc(C)c1S(=O)(=O)N(C)C[C@H]1Oc2ccc(NC(=O)C3CC3)cc2CC(=O)N([C@H](C)CO)C[C@@H]1C	i	i	i	i	i	i
CC(=O)OCC1OC(COC(C)=O)(c2ccc(C)cc2)C(OC(C)=O)C1OC(C)=O (stereo not given)	i	nt	nt	i	i	51.1
COc1ccc(CN(C)C[C@H]2OCCCC[C@H](C)Oc3ccc(NC(=O)CCCN(C)C)cc3C(=O)N([C@H](C)CO)C[C@H]2C)cc1	i	i	i	i	i	i
CCCC(=O)Nc1ccc2c(c1)C(=O)N(C)[C@@H]1CC[C@@H](CC(=O)NCc3ccccc3F)O[C@@H]1CO2	i	i	i	i	i	i
OC[C@H]1[C@H](c2ccc(-c3ccc(F)cc3)cc2)[C@H]2CN(Cc3ccccn3)CCCCN21	i	nt	i	i	i	i
Cc1cccc(C)c1NC(=O)CNC(=O)c1ccc(S(=O)(=O)NCc2ccco2)cc1	i	i	i	i	?	i
COc1ccc([Si](C)(C)[C@@H]2[C@@H](CCO)O[C@]3(C(=O)N(Cc4ccc(NC(C)=O)cc4)c4ccccc43)[C@H]2C)cc1	nt	nt	i	nt	20	i
